Results reported in ChEMBL document CHEMBL2346640, “Bromo-deaza-SAH: a potent and selective DOT1L inhibitor” (Bioorg Med Chem, 2013).
The source made the active and inactive calls. The calls are words filed in the database; no cut-off is given here.

How the values were obtained:
[1] = target: T1, Histone-lysine N-methyltransferase EHMT1 (Homo sapiens) (UniProt Q9H9B1); assay: Inhibition of EHMT1 (unknown origin) using [3H]SAM assessed as inhibition of biotinylated-H3 (1 to 25 amino acid residues) methylation at 0.1 to 100 uM after 1 hr by scintillation proximity assay
T1 sequence (whole entry): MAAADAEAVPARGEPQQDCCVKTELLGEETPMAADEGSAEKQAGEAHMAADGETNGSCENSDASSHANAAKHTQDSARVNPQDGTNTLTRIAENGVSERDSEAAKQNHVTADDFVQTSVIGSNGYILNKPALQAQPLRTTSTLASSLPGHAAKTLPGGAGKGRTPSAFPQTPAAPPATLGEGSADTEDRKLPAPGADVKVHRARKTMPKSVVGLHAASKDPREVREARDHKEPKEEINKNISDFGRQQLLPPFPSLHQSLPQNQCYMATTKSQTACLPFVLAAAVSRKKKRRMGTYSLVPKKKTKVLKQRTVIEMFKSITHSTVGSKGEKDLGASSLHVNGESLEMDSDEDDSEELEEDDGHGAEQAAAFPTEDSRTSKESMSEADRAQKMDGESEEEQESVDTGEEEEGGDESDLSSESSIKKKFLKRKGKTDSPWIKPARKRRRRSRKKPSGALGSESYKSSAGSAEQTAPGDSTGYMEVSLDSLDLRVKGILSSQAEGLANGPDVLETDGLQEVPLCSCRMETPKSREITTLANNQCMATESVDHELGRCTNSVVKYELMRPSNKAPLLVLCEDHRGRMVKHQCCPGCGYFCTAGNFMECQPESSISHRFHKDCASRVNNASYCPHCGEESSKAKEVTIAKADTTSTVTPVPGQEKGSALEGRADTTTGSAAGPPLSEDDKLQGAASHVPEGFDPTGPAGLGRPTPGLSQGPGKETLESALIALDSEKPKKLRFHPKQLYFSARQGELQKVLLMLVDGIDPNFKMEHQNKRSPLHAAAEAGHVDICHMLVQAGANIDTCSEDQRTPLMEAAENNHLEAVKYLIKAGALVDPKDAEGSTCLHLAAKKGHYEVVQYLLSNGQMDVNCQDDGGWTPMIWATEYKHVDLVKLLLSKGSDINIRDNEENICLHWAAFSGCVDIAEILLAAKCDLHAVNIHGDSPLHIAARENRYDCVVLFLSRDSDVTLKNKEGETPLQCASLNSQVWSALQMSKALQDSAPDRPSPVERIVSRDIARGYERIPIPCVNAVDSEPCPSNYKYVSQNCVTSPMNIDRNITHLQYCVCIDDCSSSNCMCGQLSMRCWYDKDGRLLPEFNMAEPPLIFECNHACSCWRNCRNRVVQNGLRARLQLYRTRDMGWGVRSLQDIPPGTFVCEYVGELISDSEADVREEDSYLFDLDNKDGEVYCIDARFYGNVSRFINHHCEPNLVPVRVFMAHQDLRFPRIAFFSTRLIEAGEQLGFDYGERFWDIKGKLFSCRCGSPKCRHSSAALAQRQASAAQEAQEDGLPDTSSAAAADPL
How it was run: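 Triplicates, 1 h at room temperature. Compound range 100 nM–100 µM. Guanidine stop, then Flashplate counting against no-compound and no-enzyme controls. Ki derived as IC50/2.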

[2] = target: Protein arginine N-methyltransferase 3 (Homo sapiens, UniProt O60678); assay: Inhibition of PRMT3 (unknown origin) using [3H]SAM assessed as inhibition of biotinylated-H4 (1 to 24 amino acid residues) methylation after 1 hr by scintillation proximity assay
[3] = target: DNA (cytosine-5)-methyltransferase 1 (Homo sapiens, UniProt P26358); assay: Inhibition of DNMT1 (unknown origin) using [3H]-SAM assessed as inhibition of dsDNA methylation after 1 hr by scintillation proximity assay
How it was run: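 Incubated 1 h at 37 °C, quenched with guanidine HCl, then counted on a Flashplate. IC50 was taken at the SAM Km and converted to Ki as IC50/2.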

[4] = target: Protein arginine N-methyltransferase 5 (Homo sapiens, UniProt O14744); assay: Inhibition of PRMT5 (unknown origin) using [3H]SAM after 1 hr by scintillation proximity assay
How it was run: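 Triplicates, 1 h at room temperature, compound at 100 nM–100 µM. Guanidine quench, then Flashplate counting. Ki calculated as IC50/2.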

Homo sapiens = species: Homo sapiens; assay: Inhibition of PRC2 complex (unknown origin) using [3H]SAM assessed as inhibition of biotinylated-H3 (21 to 44 amino acid residues) methylation at 0.1 to 100 uM after 1 hr by scintillation proximity assay
[5] = target: T2, N-lysine methyltransferase KMT5A (Homo sapiens) (UniProt Q9NQR1); assay: Inhibition of SETD8 (unknown origin) using [3H]SAM assessed as inhibition of biotinylated-H4 (1 to 24 amino acid residues) methylation at 0.1 to 100 uM after 1 hr by scintillation proximity assay
T2 sequence (whole entry): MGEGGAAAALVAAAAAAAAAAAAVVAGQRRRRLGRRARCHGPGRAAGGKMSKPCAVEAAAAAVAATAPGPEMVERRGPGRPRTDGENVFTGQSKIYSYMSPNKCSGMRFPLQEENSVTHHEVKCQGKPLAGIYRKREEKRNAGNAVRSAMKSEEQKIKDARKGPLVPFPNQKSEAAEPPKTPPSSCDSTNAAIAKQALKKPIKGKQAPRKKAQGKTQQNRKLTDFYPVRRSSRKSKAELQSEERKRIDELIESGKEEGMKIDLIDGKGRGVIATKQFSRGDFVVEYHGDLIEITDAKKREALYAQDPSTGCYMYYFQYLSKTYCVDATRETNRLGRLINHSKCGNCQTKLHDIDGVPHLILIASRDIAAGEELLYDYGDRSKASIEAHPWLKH

[6] = target: T3, Histone-lysine N-methyltransferase EHMT2 (Homo sapiens) (UniProt Q96KQ7); assay: Inhibition of G9a (unknown origin) using [3H]SAM assessed as inhibition of biotinylated-H3 (1 to 25 amino acid residues) methylation after 1 hr by scintillation proximity assay
T3 sequence (whole entry): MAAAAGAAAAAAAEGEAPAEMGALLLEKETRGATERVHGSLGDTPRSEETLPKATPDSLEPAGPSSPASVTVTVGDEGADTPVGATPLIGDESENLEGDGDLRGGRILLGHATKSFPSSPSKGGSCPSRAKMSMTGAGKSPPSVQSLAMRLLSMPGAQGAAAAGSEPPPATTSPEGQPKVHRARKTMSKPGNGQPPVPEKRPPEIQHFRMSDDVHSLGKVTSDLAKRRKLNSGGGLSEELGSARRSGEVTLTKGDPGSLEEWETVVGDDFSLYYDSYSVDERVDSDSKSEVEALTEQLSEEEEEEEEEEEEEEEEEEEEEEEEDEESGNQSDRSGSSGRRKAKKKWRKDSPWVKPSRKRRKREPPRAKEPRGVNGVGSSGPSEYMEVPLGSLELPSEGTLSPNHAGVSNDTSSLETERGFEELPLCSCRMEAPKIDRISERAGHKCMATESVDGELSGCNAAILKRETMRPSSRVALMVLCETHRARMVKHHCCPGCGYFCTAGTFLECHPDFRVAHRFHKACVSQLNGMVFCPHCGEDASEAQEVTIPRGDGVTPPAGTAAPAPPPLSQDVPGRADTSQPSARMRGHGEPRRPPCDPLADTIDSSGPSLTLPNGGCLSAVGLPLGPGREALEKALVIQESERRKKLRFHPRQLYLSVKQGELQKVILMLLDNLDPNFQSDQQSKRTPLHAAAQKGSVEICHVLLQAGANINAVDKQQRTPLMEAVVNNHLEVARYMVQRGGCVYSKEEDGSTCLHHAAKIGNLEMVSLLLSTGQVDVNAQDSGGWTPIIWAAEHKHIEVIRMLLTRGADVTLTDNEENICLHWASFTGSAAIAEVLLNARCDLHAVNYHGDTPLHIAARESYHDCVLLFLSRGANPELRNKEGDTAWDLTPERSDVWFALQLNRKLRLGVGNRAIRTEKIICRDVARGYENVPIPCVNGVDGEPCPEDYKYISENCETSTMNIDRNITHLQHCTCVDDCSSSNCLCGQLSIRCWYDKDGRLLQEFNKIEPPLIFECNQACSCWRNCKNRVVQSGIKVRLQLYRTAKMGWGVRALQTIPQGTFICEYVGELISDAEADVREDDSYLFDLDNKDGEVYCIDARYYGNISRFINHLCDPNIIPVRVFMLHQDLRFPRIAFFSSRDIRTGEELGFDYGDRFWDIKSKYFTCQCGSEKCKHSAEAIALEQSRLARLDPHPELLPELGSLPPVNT
How it was run: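 Triplicates, 1 h at room temperature. Guanidine HCl stop, then Flashplate CPM. Compound at 100 nM–100 µM. Activity normalised to no-compound (100%) and no-enzyme (0%) controls. Ki = IC50/2.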

[7] = target: Histone-lysine N-methyltransferase SUV39H2 (Homo sapiens) (UniProt Q9H5I1); assay: Inhibition of SUV39H2 (unknown origin) using [3H]SAM assessed as inhibition of biotinylated-H3 (1 to 25 amino acid residues) methylation at 0.1 to 100 uM after 1 hr by scintillation proximity assay
How it was run: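 Triplicate 1 h room-temperature reactions with compound at 100 nM–100 µM. Read on Flashplate after guanidine quench. Ki = IC50/2.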

[8] = target: T4, Histone-lysine N-methyltransferase SETD7 (Homo sapiens) (UniProt Q8WTS6); assay: Inhibition of SETD7 (unknown origin) using [3H]SAM assessed as inhibition of biotinylated-H3 (1 to 25 amino acid residues) methylation at 0.1 to 100 uM after 1 hr by scintillation proximity assay
T4 sequence (whole entry): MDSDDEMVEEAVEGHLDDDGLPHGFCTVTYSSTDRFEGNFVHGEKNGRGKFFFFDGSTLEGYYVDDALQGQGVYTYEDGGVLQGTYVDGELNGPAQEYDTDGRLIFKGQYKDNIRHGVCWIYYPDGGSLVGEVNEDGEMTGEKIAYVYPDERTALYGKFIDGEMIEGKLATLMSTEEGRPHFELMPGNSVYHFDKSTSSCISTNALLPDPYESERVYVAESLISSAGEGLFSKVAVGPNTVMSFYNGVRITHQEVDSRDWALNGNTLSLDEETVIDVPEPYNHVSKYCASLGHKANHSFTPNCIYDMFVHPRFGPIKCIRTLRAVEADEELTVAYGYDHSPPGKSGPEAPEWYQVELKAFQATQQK
How it was run: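 Triplicates, 1 h at room temperature, compound at 100 nM–100 µM. Guanidine HCl stop, then Flashplate CPM normalised to controls. Ki = IC50/2.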

[9] = target: Histone-lysine N-methyltransferase 2A (Homo sapiens) (UniProt Q03164); assay: Inhibition of MLL1 (unknown origin) using [3H]SAM assessed as inhibition of biotinylated-H3 (1 to 25 amino acid residues) methylation at 0.1 to 100 uM after 1 hr by scintillation proximity assay
[10] = target: T5, Nicotinamide N-methyltransferase (Homo sapiens, UniProt P40261); assay: Inhibition of recombinant full length human NNMT measured for 30 mins by SAHH-coupled fluorescence assay
T5 sequence (P40261 whole entry): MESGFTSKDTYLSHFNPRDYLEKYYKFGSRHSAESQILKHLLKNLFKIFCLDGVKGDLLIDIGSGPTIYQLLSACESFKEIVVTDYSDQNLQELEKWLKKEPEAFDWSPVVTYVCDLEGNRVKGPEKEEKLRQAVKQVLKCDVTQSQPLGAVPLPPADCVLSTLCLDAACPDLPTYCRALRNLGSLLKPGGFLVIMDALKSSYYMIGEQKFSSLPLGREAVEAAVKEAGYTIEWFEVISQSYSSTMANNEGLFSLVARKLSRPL
How it was run: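 Compound at 0.1–100 µM. Fluorescence (ex 360, em 528 nm) followed for 30 min; rates taken from initial linear slopes and expressed as % activity. IC50 from a four-parameter logistic fit; SD from three independent experiments.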

Sequence of DNA (cytosine-5)-methyltransferase 1 (P26358 whole entry): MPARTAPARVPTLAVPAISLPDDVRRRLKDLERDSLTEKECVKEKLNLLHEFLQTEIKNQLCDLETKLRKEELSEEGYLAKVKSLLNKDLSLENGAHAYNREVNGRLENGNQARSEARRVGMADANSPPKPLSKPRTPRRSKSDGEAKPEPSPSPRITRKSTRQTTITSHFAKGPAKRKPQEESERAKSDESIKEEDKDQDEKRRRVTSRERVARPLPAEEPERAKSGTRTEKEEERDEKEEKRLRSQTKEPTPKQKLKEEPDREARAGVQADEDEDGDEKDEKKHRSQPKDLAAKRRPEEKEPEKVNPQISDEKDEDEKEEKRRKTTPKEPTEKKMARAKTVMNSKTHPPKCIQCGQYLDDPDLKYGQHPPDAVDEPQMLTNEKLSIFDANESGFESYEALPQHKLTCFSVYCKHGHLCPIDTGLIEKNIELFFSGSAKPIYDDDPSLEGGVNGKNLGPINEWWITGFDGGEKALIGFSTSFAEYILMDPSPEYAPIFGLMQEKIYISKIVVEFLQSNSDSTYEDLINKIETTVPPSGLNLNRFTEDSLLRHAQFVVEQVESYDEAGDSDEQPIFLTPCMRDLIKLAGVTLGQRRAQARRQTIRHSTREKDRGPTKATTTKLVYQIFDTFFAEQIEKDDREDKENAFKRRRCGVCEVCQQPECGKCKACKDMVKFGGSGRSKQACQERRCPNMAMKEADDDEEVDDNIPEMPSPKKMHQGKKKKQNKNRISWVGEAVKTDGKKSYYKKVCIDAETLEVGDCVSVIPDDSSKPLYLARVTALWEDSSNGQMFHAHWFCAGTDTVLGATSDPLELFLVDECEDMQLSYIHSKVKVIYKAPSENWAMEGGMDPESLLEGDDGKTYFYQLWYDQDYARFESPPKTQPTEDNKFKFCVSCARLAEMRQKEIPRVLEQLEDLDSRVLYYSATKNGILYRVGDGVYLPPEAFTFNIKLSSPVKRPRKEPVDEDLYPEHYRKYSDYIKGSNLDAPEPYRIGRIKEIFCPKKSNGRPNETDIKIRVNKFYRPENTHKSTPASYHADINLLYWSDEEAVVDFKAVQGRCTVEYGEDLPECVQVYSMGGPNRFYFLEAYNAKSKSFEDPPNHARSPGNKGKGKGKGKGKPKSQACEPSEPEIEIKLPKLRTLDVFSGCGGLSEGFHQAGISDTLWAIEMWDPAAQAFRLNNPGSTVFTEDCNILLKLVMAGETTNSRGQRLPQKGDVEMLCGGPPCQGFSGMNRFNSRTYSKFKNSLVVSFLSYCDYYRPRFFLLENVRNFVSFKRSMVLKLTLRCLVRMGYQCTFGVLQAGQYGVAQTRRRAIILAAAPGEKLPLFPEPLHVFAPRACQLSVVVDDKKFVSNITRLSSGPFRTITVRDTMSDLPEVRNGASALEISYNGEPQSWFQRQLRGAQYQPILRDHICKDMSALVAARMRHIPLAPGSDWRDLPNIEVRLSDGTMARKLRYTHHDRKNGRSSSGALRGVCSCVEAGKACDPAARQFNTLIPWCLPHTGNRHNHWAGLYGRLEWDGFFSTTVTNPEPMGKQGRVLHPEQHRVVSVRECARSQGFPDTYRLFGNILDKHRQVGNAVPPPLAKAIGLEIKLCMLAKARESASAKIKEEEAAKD
Sequence of Protein arginine N-methyltransferase 3 (O60678 whole entry, the tested form may be a part): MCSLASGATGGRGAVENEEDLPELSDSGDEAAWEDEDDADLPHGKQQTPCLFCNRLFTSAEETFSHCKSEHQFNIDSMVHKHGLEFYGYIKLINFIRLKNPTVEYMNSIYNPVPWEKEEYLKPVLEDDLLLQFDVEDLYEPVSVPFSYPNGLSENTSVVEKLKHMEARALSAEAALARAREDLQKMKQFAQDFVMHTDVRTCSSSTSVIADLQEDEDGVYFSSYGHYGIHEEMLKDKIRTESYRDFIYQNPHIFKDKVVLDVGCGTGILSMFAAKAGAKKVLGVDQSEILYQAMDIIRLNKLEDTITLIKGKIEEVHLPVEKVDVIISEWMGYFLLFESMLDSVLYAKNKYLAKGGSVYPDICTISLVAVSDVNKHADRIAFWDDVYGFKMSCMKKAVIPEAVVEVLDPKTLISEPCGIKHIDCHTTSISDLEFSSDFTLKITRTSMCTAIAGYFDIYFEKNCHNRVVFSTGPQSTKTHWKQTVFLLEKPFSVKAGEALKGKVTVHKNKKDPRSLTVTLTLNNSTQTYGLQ
Sequence of Protein arginine N-methyltransferase 5 (O14744 whole entry): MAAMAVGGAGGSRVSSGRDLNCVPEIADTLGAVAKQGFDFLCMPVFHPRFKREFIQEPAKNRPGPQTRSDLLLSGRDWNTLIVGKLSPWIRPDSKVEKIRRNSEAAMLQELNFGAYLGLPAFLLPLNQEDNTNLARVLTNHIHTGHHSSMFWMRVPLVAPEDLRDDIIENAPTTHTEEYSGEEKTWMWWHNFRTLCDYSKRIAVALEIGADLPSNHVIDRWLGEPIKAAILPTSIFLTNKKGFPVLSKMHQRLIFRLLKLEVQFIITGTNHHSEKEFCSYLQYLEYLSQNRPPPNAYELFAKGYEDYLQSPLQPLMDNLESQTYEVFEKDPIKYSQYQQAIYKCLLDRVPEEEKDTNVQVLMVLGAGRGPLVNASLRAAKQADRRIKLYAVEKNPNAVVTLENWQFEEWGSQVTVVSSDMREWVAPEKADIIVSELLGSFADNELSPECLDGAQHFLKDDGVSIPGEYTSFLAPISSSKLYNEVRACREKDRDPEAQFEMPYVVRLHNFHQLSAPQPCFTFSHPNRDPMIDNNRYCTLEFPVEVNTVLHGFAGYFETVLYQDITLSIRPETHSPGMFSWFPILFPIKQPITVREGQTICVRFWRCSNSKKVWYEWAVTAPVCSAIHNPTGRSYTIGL
Sequence of Histone-lysine N-methyltransferase SUV39H2 (Homo sapiens) (Q9H5I1 whole entry, the tested form may be a part): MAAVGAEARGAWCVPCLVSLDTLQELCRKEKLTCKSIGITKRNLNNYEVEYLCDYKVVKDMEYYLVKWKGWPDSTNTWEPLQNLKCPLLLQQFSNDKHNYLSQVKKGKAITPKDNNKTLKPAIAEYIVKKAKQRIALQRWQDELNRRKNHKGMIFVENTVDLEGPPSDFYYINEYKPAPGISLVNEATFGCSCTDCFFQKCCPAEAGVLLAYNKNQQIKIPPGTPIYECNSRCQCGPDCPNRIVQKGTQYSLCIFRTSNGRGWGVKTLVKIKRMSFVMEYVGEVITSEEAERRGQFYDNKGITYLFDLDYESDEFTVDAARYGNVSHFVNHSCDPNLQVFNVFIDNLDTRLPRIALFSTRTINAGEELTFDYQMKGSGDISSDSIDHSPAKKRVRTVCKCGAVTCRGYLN

Which inhibition [1] does the source give for `Nc1ncnc2c1c(Br)cn2[C@@H]1O[C@H](CSCC[C@H](N)C(=O)O)[C@@H](O)[C@H]1O` here?
Its inhibition is “inactive”.

What about the IC50 [2] of the same molecule?
The IC50 was 2.3 µM.

And the Ki [2]?
The Ki was 1.15 µM.

And the IC50 [3]?
Its IC50 is 1.9 µM.

What about the Ki [3] of the same molecule?
Its Ki is 0.95 µM.

And the IC50 [4]?
Its IC50 is 2.3 µM.

And the Ki [4]?
Its Ki is 1.15 µM.

And the inhibition (Homo sapiens)?
Its inhibition is “inactive”.

And the inhibition [5]?
The inhibition was “inactive”.

What about the inhibition [6] of the same molecule?
The inhibition was “inactive”.

What about the inhibition [7] of the same molecule?
Its inhibition is “inactive”.

And the inhibition [8]?
Its inhibition is “inactive”.

What about the inhibition [9] of the same molecule?
Its inhibition is “inactive”.

What about the IC50 [10] of the same molecule?
Its IC50 is 1.5 µM.

And the Ki [10]?
Its Ki is 0.75 µM.
